{"data": "Measured values collected from several papers", "target": "Serine/threonine-protein kinase Nek11 (NEK11, Homo sapiens, UniProt Q8NG66)", "Sequence (Q8NG66 1-645, as in one of the studies)": "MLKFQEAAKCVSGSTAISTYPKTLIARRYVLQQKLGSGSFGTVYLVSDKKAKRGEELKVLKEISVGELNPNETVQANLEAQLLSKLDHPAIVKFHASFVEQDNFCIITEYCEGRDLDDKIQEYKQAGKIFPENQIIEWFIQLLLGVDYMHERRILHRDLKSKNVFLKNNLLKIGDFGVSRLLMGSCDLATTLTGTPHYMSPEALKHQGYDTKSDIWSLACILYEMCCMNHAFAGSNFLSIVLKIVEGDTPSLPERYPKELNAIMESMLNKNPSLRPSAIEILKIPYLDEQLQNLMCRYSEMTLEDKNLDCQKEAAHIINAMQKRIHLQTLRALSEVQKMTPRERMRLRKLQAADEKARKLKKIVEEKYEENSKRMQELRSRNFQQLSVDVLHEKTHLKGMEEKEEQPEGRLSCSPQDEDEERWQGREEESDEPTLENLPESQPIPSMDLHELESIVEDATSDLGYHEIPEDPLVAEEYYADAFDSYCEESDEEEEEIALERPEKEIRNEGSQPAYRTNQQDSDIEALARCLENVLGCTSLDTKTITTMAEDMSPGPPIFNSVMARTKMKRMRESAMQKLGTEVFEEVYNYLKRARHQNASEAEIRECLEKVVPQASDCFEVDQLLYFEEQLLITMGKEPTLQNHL"}
{"SMILES": "CN(C)c1nccc(-c2cnc3ncccn23)n1", "assay": "binding", "conditions": "1 µM", "remaining binding [%]": 81}
{"SMILES": "COc1ccc2c(c1)O[C@H](c1ccc(OC)c(OC)c1)C[C@@H]2NC(=O)C1(c2ccc3c(c2)OC(F)(F)O3)CC1", "assay": "cell-free assay, competition with immobilised ligand", "conditions": "1 µM", "remaining binding [%]": 88}
{"SMILES": "C=CC(=O)N1CCC(C(=O)NCC(=O)N2CCN(c3nc(-c4cnc(N)nc4C(F)F)nc(N4CCOCC4)n3)CC2)CC1", "assay": "binding, competition with immobilised ligand", "conditions": "1 µM", "remaining binding [%]": 69}
{"SMILES": "CCN1CCN(Cc2ccc(C(=O)Nc3ccc(C)c(Oc4ccc5c(c4)CC(=O)N5)c3)cc2C(F)(F)F)CC1", "assay": "binding, competition with immobilised ligand", "conditions": "1 µM", "remaining binding [%]": 100}
{"SMILES": "CNCc1ccccc1-c1csc([C@H](C)Nc2nc(C)nc3cc(OC)c(OC)cc23)c1", "assay": "cell-free assay, competition with immobilised ligand", "conditions": "1 µM", "remaining binding [%]": 100}
{"SMILES": "O=C(c1ccc(Nc2ncc(Cl)c(-c3cc4ccccc4s3)n2)cc1)N1CCC(N2CCCC2)CC1", "assay": "binding, competition with immobilised ligand", "conditions": "1 µM", "remaining binding [%]": 80}
{"SMILES": "CN(c1nccc(-c2cnn3ncccc23)n1)C1CC1", "assay": "binding", "conditions": "1 µM", "remaining binding [%]": 100}
{"SMILES": "Cc1cc(-n2nc(Cc3cc(F)cc(C(F)(F)F)c3)nc2C)ccc1C(N)=O", "assay": "cell-free assay, competition with immobilised ligand", "conditions": "1 µM", "remaining binding [%]": 100}
{"SMILES": "O=C(NCCCN1CCOCC1)c1ccc(Nc2ncc(Cl)c(-c3ccc(Cl)s3)n2)cc1", "assay": "binding, competition with immobilised ligand", "conditions": "1 µM", "remaining binding [%]": 88}
{"SMILES": "COc1cnc(Nc2cccc(S(N)(=O)=O)c2)nc1N1CCN(c2ccccc2)C(=O)C1", "assay": "binding, competition with immobilised ligand", "conditions": "1 µM", "remaining binding [%]": 90}
{"SMILES": "CC(=O)C1=C(C)N(c2cccc(C(F)(F)F)c2)C(=O)N[C@@H]1c1ccc(C#N)nc1", "assay": "cell-free assay, competition with immobilised ligand", "conditions": "1 µM", "remaining binding [%]": 100}
{"SMILES": "COc1cnc(Nc2cccc(S(N)(=O)=O)c2)nc1N1CCN(c2ccccc2)CC1", "assay": "binding, competition with immobilised ligand", "conditions": "1 µM", "remaining binding [%]": 90}
{"SMILES": "N[C@H]1CCN(c2nccc(-c3cnn4ncccc34)n2)C1", "assay": "binding", "conditions": "1 µM", "remaining binding [%]": 71}
{"SMILES": "C[C@@H](c1ccc(-n2cnc3c(N)ncnc32)cc1)N1CCc2nn(C)c(Cc3ccccc3)c2C1=O", "assay": "binding, competition with immobilised ligand", "conditions": "0.1 µM", "remaining binding [%]": 78}
{"SMILES": "O=S(=O)(NC1CCC(c2cc(F)ccc2F)(S(=O)(=O)c2ccc(Cl)cc2)CC1)C(F)(F)F (stereo not drawn)", "assay": "cell-free assay, competition with immobilised ligand", "conditions": "1 µM", "remaining binding [%]": 100}
{"SMILES": "CC1CCCN1c1nccc(-c2cnn3ncccc23)n1 (stereo not drawn)", "assay": "binding", "conditions": "1 µM", "remaining binding [%]": 100}
{"SMILES": "O=C(c1ccc(Nc2ncc(Cl)c(-c3ccc(Cl)s3)n2)cc1)N1CCC(N2CCCC2)CC1", "assay": "binding, competition with immobilised ligand", "conditions": "1 µM", "remaining binding [%]": 100}
{"SMILES": "CN(C)c1nccc(-c2cnn3ncccc23)n1", "assay": "binding", "conditions": "1 µM", "remaining binding [%]": 100}
{"SMILES": "O=C(Nc1c[nH]nc1C(=O)NC1CCNCC1)c1cc(F)cc(F)c1", "assay": "binding, competition with immobilised ligand", "conditions": "1 µM", "remaining binding [%]": 91}
{"SMILES": "COc1ccnn2ncc(-c3ccnc(N(C)C)n3)c12", "assay": "binding", "conditions": "1 µM", "remaining binding [%]": 100}
{"SMILES": "O=C(NCCCC1CCCCC1)c1ccc(CNC(=O)c2cnn(-c3ccccc3)c2C(F)(F)F)cc1", "assay": "cell-free assay, competition with immobilised ligand", "conditions": "0.1 µM", "remaining binding [%]": 100}
